Laboratory results from ChEMBL document CHEMBL1123549, “Detection of N-acetyl-p-benzoquinone imine produced during the hydrolysis of the model phenacetin metabolite N-(pivaloyloxy)phenacetin” (J Med Chem, 1986).

Experiments:
Type in all cases: ADME
[1] = (§1) Pseudo-first-order rate constant for the decomposition of compound at 25 degree C in presence of HCl at pH 2.00; details: buffer
In short: (§2)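 Hydrolysis followed by UV absorbance (repetitive scans; traces at 266.5 and 245 nm) at 25.0 ± 0.1 °C in 5 vol % CH3CN-H2O, ionic strength 0.50 M (KCl). Media were HCl solutions, or acetate or phosphate buffers at 0.01 M total buffer. Meter pH was corrected by subtracting 0.05. Rate constants came from fitting absorbance vs. time to a first-order or two-consecutive-first-order equation.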

[2] = (§3) Pseudo-first-order rate constant for the decomposition of compound at 25 degree C in presence of HCl at pH 1.00; details: buffer
In short: (§4)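 Hydrolysis run in 5 vol % CH3CN-H2O, ionic strength 0.50 M (KCl), HCl solution, (25.0 ± 0.1) °C. pH meter readings corrected as pH = reading − 0.05, calibrated on standardized HCl. Progress followed by repetitive UV absorbance scans. Absorbance vs. time at 266.5 and 245 nm fit by least squares to the rate equation for two consecutive first-order processes, giving pseudo-first-order rate constants.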

[3] = Pseudo-first-order rate constant for the decomposition of compound at 25 degree C in presence of K2HPO4/[…]/HCl at pH 5.75; details: buffer; in short: as §2
[4] = Pseudo-first-order rate constant for the decomposition of compound at 25 degree C in presence of HCl at pH 2.00; Too fast to measure by conventional methods; details: buffer; in short: as §2
[5] = as §3; details: buffer; in short: as §2; remark: listed apart in the source
[6] = as §1; details: buffer; in short: as §4; remark: listed apart in the source
[7] = Pseudo-first-order rate constant for the decomposition of compound at 25 degree C in presence of KOAc/HCl at pH 4.60; details: buffer, pH 4.6; in short: as §2
[8] = Pseudo-first-order rate constant for the decomposition of compound at 25 degree C in presence of HCl at pH 1.00; Too fast to measure by conventional methods; details: buffer; in short: as §2
[9] = Pseudo-first-order rate constant for the decomposition of compound at 25 degree C in presence of HCl at pH 3.02; details: buffer; in short: as §2
[10] = Pseudo-first-order rate constant for the decomposition of compound at 25 degree C in presence of K2HPO4/[…]/HCl at pH 7.55; details: buffer; in short: as §2
[11] = Pseudo-first-order rate constant for the decomposition of compound at 25 degree C in presence of KOAc/HCl at pH 3.71; details: buffer; in short: as §2
[12] = Pseudo-first-order rate constant for the decomposition of compound at 25 degree C in presence of K2HPO4/[…]/HCl at pH 6.77; details: buffer; in short: as §2
[13] = Pseudo-first-order rate constant for the decomposition of compound at 25 degree C in presence of KOAc/HCl at pH 5.64; details: buffer; in short: as §2
[14] = Pseudo-first-order rate constant for the decomposition of compound at 25 degree C in presence of HCl at pH 2.31; details: buffer; in short: as §4
[15] = Pseudo-first-order rate constant for the decomposition of compound at 25 degree C in presence of HCl at pH 2.62; details: buffer; in short: as §4
[16] = Pseudo-first-order rate constant for the decomposition of compound at 25 degree C in presence of HCl at pH 1.30; details: buffer, pH 1.3; in short: as §4
[17] = Pseudo-first-order rate constant for the decomposition of compound at 25 degree C in presence of HCl at pH 1.59; details: buffer; in short: as §4

CCOc1ccc(N(OC(=O)C(C)(C)C)C(C)=O)cc1
k0 [1]: 0.0252 s⁻¹
k'' [2]: 0.00606 s⁻¹
k0 [3]: 0.0226 s⁻¹
k' [3]: 0.000303 s⁻¹
k'' [3]: 0.00287 s⁻¹
k' [4]: Too fast to measure by conventional methods
k0 [5]: 0.0271 s⁻¹
k'' [6]: 0.000996 s⁻¹
k0 [7]: 0.0263 s⁻¹
k' [7]: 0.0037 s⁻¹
k'' [7]: 0.000642 s⁻¹
k' [8]: Too fast to measure by conventional methods
k0 [9]: 0.0205 s⁻¹
k' [9]: 0.155 s⁻¹
k'' [9]: 0.000476 s⁻¹
k0 [10]: 0.0214 s⁻¹
k' [10]: 0.0000288 s⁻¹
k0 [11]: 0.0246 s⁻¹
k' [11]: 0.0246 s⁻¹
k'' [11]: 0.000471 s⁻¹
k0 [12]: 0.0219 s⁻¹
k' [12]: 0.0000512 s⁻¹
k0 [13]: 0.0224 s⁻¹
k' [13]: 0.000394 s⁻¹
k'' [13]: 0.00261 s⁻¹

CC(=O)N=C1C=CC(=O)C=C1
k'' [2]: 0.00639 s⁻¹
k'' [14]: 0.000703 s⁻¹
k'' [15]: 0.000575 s⁻¹
k'' [6]: 0.000977 s⁻¹
k'' [16]: 0.0034 s⁻¹
k'' [17]: 0.0019 s⁻¹
